The values that follow come from PubChem BioAssay AID463111 (Johns Hopkins Ion Channel Center, 2010).

Screen size: about 310,000 compounds; about 2,800 (0.9%) were called active.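 The calls were made as follows: active = B-score of the integrated calcium signal more than 4 SD below the library mean, with starting fluorescence not abnormally high; inactive = the rest.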 This excerpt belongs to a sample that is enriched for actives. Residues, ends and D or L forms follow the SMILES beside them. *: point of attachment. Bz = O=C(c1ccccc1)*

This assay in a line: enhancers of RGS4 function in calcium signaling – cell-based, HEK293 M3R inducible RGS4, calcium flux, primary screen (AID 463111).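 As to B-score: negative B-score means reduced calcium response which marks RGS4 activation or potentiation.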 Conditions: HEK293 M3R/inducible RGS4, carbachol calcium flux Fluo4, at 10 µM; stronger effect = lower value. In short, it runs like this:
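Detection: kinetic calcium fluorescence imaging with Fluo4-AM dye, 2 µM / Material: HEK293 cells with stable M3R and inducible RGS4 / Schedule: recording 10 s baseline at 1 Hz, 100 s post-agonist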
On the technique in general: A change in cytosolic calcium serves as a functional read-out for many receptors and channels.
On to `Cc1ccc(N(Cc2ccccc2O)C(=O)c2ccccc2F)cc1`, for which the B-score result was “inactive”.

As for `CCOC(=O)c1c(NC(=O)CSc2cn(CC)c3ccccc23)sc2c1CCC2`, the B-score entry is “inactive”.

As for `CCOc1cccc(NC(=O)Cn2nc(-c3ccc4c(c3)OCCO4)ccc2=O)c1`, the B-score entry was “inactive”.

Take `C=CCOc1ccc(/C=C/C(=O)OCC(=O)NCC2CCCO2)cc1` (centres undefined): the B-score result is “inactive”.

In the case of `O=C(NCc1ccncc1)C(=O)NCC1OCCN1S(=O)(=O)c1ccc(Br)cc1` (centres undefined), the B-score result is “inactive”.

Take `N#CC1(C#N)C(C(=O)C23CC4CC(CC(C4)C2)C3)C12CCOCC2` (centres undefined): the B-score entry was “inactive”.

Regarding `Fc1ccc(Cn2nnnc2C(c2cccs2)N2CCCCCC2)cc1` (centres undefined), the B-score entry is “inactive”.

Turning to `CC(C)OC(=O)c1sc2nc3c(cc2c1N)C(=O)CCC3`, the B-score result was “inactive”.

Take `CN(C)C(=O)Cn1c(=O)n(S(=O)(=O)c2ccccc2)c2ccccc21`: the B-score result was “inactive”.

As to `CCC1CCCCN1CCCNC(=O)Cn1nc(-c2ccccc2)ccc1=O` (centres undefined), the B-score entry is “inactive”.

For the compound `c1ccc(-c2ccccc2OCCN2CCCCC2)cc1`, the B-score entry is “inactive”.

With `COc1ccc(-c2csc3ncnc(N4CCN(S(=O)(=O)c5cccc(F)c5)CC4)c23)cc1`, the B-score is -7.35 (active).

As for `CC(C)C(=O)Nc1cccc(NC(=S)NC(=O)C(c2ccccc2)c2ccccc2)c1`, the B-score entry was “inactive”.

On to `COc1ccc(-c2cc(C(=O)N(C)Cc3ccc(OC)c(OC)c3OC)c3ccccc3n2)cc1OC`, for which the B-score was -8.8 (active).

On to `COC(=O)c1ccccc1NC(=O)CN(Cc1ccc(Cl)cc1)S(C)(=O)=O`, for which the B-score result was “inactive”.

As for `O=C(NCCN1CCOCC1)c1ccc(/C=C2\Sc3ccccc3N(Cc3ccc(F)cc3)C2=O)cc1`, the B-score result is “inactive”.

In the case of `CN(C(=O)c1cccc(OC2CCN(S(=O)(=O)N(C)C)CC2)c1)C1CCOC1` (centres undefined), the B-score result is “inactive”.

As to `CC1CC(C)CN(CC(=O)N2c3ccccc3CCc3ccccc32)C1` (centres undefined), the B-score result is “inactive”.

For `COc1ccc(C(CC(=O)c2ccccc2)S(=O)(=O)c2ccccc2)cc1` (centres undefined), the B-score result is “inactive”.

On to `COc1ccc(Cl)cc1NC(=O)CCS(=O)(=O)c1cc2c(cc1C)NC(=O)CO2`, for which the B-score is -7.02 (active).

`O=C(NC(Cc1ccccc1)C(=O)N1CCCC(C(F)(F)F)C1)c1ccccc1` (centres undefined): the B-score result was “inactive”.

Take `Cc1ccccc1CNC(=O)CCC(=O)N1Cc2ccccc2Oc2ncccc21`: the B-score result is “inactive”.

As for `O=c1[nH]cccc1-c1nc2ccccc2n1Cc1ccc(Cl)cc1`, the B-score entry is “inactive”.

Consider `OCCC1CN(Cc2ccc3nsnc3c2)CCN1C1CCCC1` (centres undefined), for which the B-score is -8.81 (active).

Turning to `COc1ccccc1-c1cnn2c(N3CCOCC3)cc(C)nc12`, the B-score result was “inactive”.

As to `COc1ccc(C(=O)Nc2ccc(C(=O)NCC3CCCO3)cc2)c(OC)c1OC` (centres undefined), the B-score entry was “inactive”.

As for `CN1C2CCC1CC(NC(=O)c1ccc([N+](=O)[O-])cc1)C2` (centres undefined), the B-score result is “inactive”.

Take `O=C(NCc1ccccc1)C1CCCN(c2nc3ccsc3c(=O)s2)C1` (centres undefined): the B-score entry was “inactive”.

Take `CCOc1ccc(C(CC(=O)O)NC(=O)COc2ccccc2)cc1` (centres undefined): the B-score is -7.76 (active).

As to `OC(CN=c1sc2ccccc2n1CC(O)COc1ccccc1)COc1ccccc1` (centres undefined), the B-score was -10.8 (active).

Turning to `CCN(CC)C(=O)COc1coc(CN2CCN(Cc3ccccc3)CC2)cc1=O`, the B-score result is “inactive”.

Regarding `CCOC(=O)c1c(NC(=S)NC)sc2c1CCCC2`, the B-score entry was “inactive”.

In the case of `Cc1ccc(S(=O)(=O)NCc2ccc(C(=O)NC3CCC(C)CC3)cc2)cc1` (centres undefined), the B-score entry is “inactive”.

With `CC(C)Cn1c(N2CCN(C(=O)/C=C/c3ccccc3)CC2)nc2ccccc21`, the B-score entry is “inactive”.

Take `CNC(=O)COc1ccc(S(=O)(=O)Nc2ccccc2)cc1`: the B-score entry is “inactive”.

Regarding `Nc1nc(SCc2cccc(Br)c2)n[nH]1`, the B-score entry is “inactive”.

Take `COc1ccc(-c2csc3ncnc(N4CCN(S(=O)(=O)c5ccccc5C#N)CC4)c23)cc1`: the B-score result was “inactive”.

In the case of `COCCCNS(=O)(=O)c1cccc(S(=O)(=O)c2cccc(S(=O)(=O)NCCCOC)c2)c1`, the B-score entry is “inactive”.

`COC(=O)c1cccc(C(=O)N2CCC(CCC(=O)NCc3ccc(F)cc3)CC2)c1`: the B-score result is “inactive”.

In the case of `CC(C)Oc1ccc(CN2CCC(n3nccc3NC(=O)c3cccnc3)CC2)cc1`, the B-score entry was “inactive”.

Regarding `CCC1CCCCN1CCCNC(=O)c1cc2c(Cl)nc3ccccc3c2s1` (centres undefined), the B-score is -8.65 (active).

As for `O=C(NCc1ccc(F)cc1)C1CCN(C(=O)Nc2ccc(F)cc2)CC1`, the B-score result is “inactive”.

For the compound `O=C(c1cc2ccccc2o1)N1CCN(Cc2ccccc2)CC1`, the B-score entry is “inactive”.

Consider `Cc1oc2c(F)c(F)c(F)c(F)c2c1S(=O)(=O)Nc1cccc(C(F)(F)F)c1`, for which the B-score is -9.29 (active).

Turning to `COc1ccc(/C=C(\C#N)c2c[nH]c3ccccc23)cc1`, the B-score is -9.16 (active).

`CCc1c(C)sc(NC(=O)c2cccs2)c1C(N)=O`: the B-score entry is “inactive”.

For the compound `Cc1ccc(Cl)c(OCC(=O)NN2CCN(C)CC2)c1`, the B-score entry was “inactive”.

For `C=CCn1c(=O)c(C(=O)NCc2ccc3c(c2)OCO3)c(O)c2ccccc21`, the B-score result was “inactive”.

For the compound `O=C(CN1CCCCCC1)Nc1ccc(S(=O)(=O)N2CCCCC2)cc1`, the B-score was -8.13 (active).

On to `COc1cccc(C(=O)OCc2cc(=O)oc3c(C)c(C)ccc23)c1OC`, for which the B-score result is “inactive”.

As to `CC(C)[C@H](NC(=O)c1ccc(F)cc1)C(=O)OCC(=O)NC(=O)c1cccn1C`, the B-score entry is “inactive”.

`CNS(=O)(=O)c1cccc(C(=O)NCC2CCCCC2)c1`: the B-score entry was “inactive”.

In the case of `CCN1CCN(c2sc(S(C)(=O)=O)nc2S(=O)(=O)c2ccc(Cl)cc2)CC1`, the B-score result was “inactive”.

For `CN(/C(=N/S(=O)(=O)c1cccs1)c1ccccc1)c1ccc(O)cc1`, the B-score result was “inactive”.

In the case of `COc1ccc(Cc2nnc(SCC(=O)Nc3ccc(C)c(Cl)c3)[nH]c2=O)cc1`, the B-score result was “inactive”.

Turning to `CCS(=O)(=O)C1=NSC2=NC(=O)/C(=C\c3ccc(OS(=O)(=O)c4ccccc4)cc3)C(=N)N21`, the B-score result is “inactive”.

On to `COc1cccc(NC(=S)C(C#N)=C2N(C)c3ccccc3N2C)c1`, for which the B-score result is “inactive”.

With `COc1cc(Cl)ccc1OCc1cc(C(=O)N2CC[C@@H]3CCCC[C@H]3C2)no1`, the B-score result is “inactive”.

As to `CCCn1nnnc1NC(=O)COc1ccc(Cl)cc1C`, the B-score result is “inactive”.

Take `Cc1cc(C)n(Cc2cnc(N3CCOCC3)s2)n1`: the B-score result was “inactive”.

As to `O=C(NC(Cc1ccccc1)C(=O)N1CCCC1C(=O)O)c1ccccc1` (stereo not drawn) (Bz-Phe-Pro-OH; configuration not given here), the B-score result was “inactive”.

In the case of `CCCCCOc1ccc(CSC2=NCCN2)cc1[N+](=O)[O-]`, the B-score entry was “inactive”.

As to `Cc1cc2oc(=O)cc(CN(C)Cc3ccc(OC(F)F)cc3)c2cc1Cl`, the B-score was -7.56 (active).

In the case of `O=C(N/N=C/c1ccc(O)c(O)c1)C1c2ccccc2Oc2ccccc21`, the B-score result was “inactive”.

Regarding `Cc1ccc(C)c(NC2=NCC(=O)N2c2ccc3c(c2)OCCO3)c1`, the B-score entry was “inactive”.

For `CC(C)=CCN1CCN(CCCc2ccccc2)CC1CCO` (centres undefined), the B-score entry was “inactive”.

Take `Cc1cc(C(=O)NC2CCCc3c2cnn3-c2cccc(C)c2C)c(C)o1` (centres undefined): the B-score entry was “inactive”.

As for `Cc1cccc(C(C)C)c1NC(=O)COC(=O)C1CC(=O)N(Cc2ccccc2)C1` (centres undefined), the B-score result is “inactive”.

In the case of `COc1ccccc1NC(=O)CCCc1c[nH]c2ccccc12`, the B-score entry was “inactive”.

For `Cc1cccc(C(=O)Nc2ccc(C(=O)N/N=C/c3cccc(C)n3)cc2)c1`, the B-score result is “inactive”.

In the case of `CCCCCCCCCCOC(=O)Cn1c(COc2ccc(C)cc2)[n+](C)c2ccccc21`, the B-score is -8.44 (active).

As for `Cc1ccccc1-c1nc(CS(=O)(=O)CC(=O)N2CCc3ccccc3C2)c(C)o1`, the B-score entry is “inactive”.

Turning to `Cc1cc(Cl)ccc1OCc1nc(-c2ccncc2)no1`, the B-score entry was “inactive”.

As to `O=C(Oc1ccc([N+](=O)[O-])cc1)c1ccc(Cl)c(S(=O)(=O)N2CCCCC2)c1`, the B-score entry was “inactive”.

Consider `COc1ccc(CN2CCCC(C(=O)c3ccc(Cl)cc3)C2)cc1Cn1cncn1` (centres undefined), for which the B-score is -10.3 (active).

As for `Cn1nccc1C(=O)NC1CCCc2c1cnn2-c1ccccc1F` (centres undefined), the B-score entry was “inactive”.

In the case of `CCCNC(=O)CCn1nc(-c2ccccc2)c2ccccc2c1=O`, the B-score result was “inactive”.

For the compound `COCCCNc1nc2ccccc2nc1NS(=O)(=O)c1ccc(F)cc1`, the B-score result was “inactive”.

With `CNC(=O)c1sc(NCc2ccccc2OC)nc1C`, the B-score result was “inactive”.

In the case of `COc1ccc(CN(C)C(=O)Cc2c[nH]c3ccccc23)c(OC)c1OC`, the B-score result was “inactive”.

`COc1ccc2c(c1)C(NS(=O)(=O)OCC(Cl)(Cl)Cl)CCC2` (centres undefined): the B-score result is “inactive”.

On to `Cc1cc(C)cc(OCC(=O)O/N=C(\N)Cc2ccc([N+](=O)[O-])cc2)c1`, for which the B-score is -7.82 (active).

In the case of `N/C(=N\OC(=O)Cc1ccc([N+](=O)[O-])cc1)c1ccccn1`, the B-score entry is “inactive”.

On to `Cc1ccnc(SCCn2c(N(C)Cc3ccccc3)nc3c2c(=O)n(C)c(=O)n3C)n1`, for which the B-score is -7.93 (active).

In the case of `O=C(COC(=O)Cc1ccc(Br)cc1)Nc1c(F)c(F)c(F)c(F)c1F`, the B-score result was “inactive”.

Turning to `CCn1nc(C)c(CNC(=O)C2CCC(=O)N(Cc3cccc(F)c3)C2)c1C` (centres undefined), the B-score entry was “inactive”.

Take `Cc1onc(-c2c(F)cccc2Cl)c1C(=O)N(C)CC(=O)Nc1cccc(F)c1`: the B-score entry is “inactive”.

Turning to `CN(C)CCCN1C(=O)CSC1c1ccc([N+](=O)[O-])cc1` (centres undefined), the B-score result is “inactive”.

As for `COc1ccc(-c2cc(C(=O)N(C)CC(=O)Nc3ccccc3Cl)c3ccccc3n2)cc1OC`, the B-score entry is “inactive”.

For the compound `COCCNc1cc(-c2ccccc2)nc2cc(-c3cccc(F)c3)nn12`, the B-score was -7.61 (active).

As to `COc1ccc(C(=O)NC2CCCc3c2cnn3-c2cccc(C)c2C)c(OC)n1` (centres undefined), the B-score is -10.2 (active).

As to `CN(C)c1ccc(/C=C2\NC(=S)N(Cc3ccccc3)C2=O)cc1`, the B-score was -12 (active).

Regarding `OCCC1CN(Cc2ccc3nsnc3c2)CCN1C1CCCCC1` (centres undefined), the B-score entry is “inactive”.

Turning to `O=C(CCN1C(=O)C2C3CCC(C3)C2C1=O)Nc1ccc(Cl)cc1Cl` (centres undefined), the B-score result is “inactive”.

With `Cc1ccc(C)c(-c2nnc(NC(=O)CS(=O)(=O)c3ccccc3)o2)c1`, the B-score result is “inactive”.

For `Cc1cccc2c1-c1sc(C(=O)NCCCN3CCc4ccccc4C3)cc1CO2`, the B-score was -7.27 (active).

On to `O=C(O)c1ccc(Cn2c(=S)[nH]c3cc(Cl)ccc3c2=O)cc1`, for which the B-score entry was “inactive”.

For the compound `C=CCn1c(SCc2ccc(Cl)c(Cl)c2)nnc1C(CO)NC(=O)c1ccc(OC)cc1` (centres undefined), the B-score entry was “inactive”.

Turning to `O=C(O)CSc1c2c(nc3cc(C(=O)Nc4cccc(C(F)(F)F)c4)ccc13)CCCC2`, the B-score result is “inactive”.

Turning to `O=C(N/N=C/c1ccsc1)c1cc(O)cc(O)c1`, the B-score entry was “inactive”.

For `CCOC(=O)c1csc(CCNC(=O)c2oc3c(Cl)cc(C)cc3c2C)n1`, the B-score result was “inactive”.

Regarding `CCCOc1ccc(Cn2ccnc2)cc1[N+](=O)[O-]`, the B-score entry was “inactive”.

As for `Cn1cnnc1Sc1ccc(CN2CCN(C3CCCC3)C(CCO)C2)o1` (centres undefined), the B-score result is “inactive”.

`COc1ccc(-c2csc3ncnc(Oc4ccc5c(C)cc(=O)oc5c4)c23)cc1`: the B-score result is “inactive”.
